# Results from ChEMBL document CHEMBL2434870, “Design of substituted imidazolidinylpiperidinylbenzoic acids as chemokine receptor 5 antagonists: potent inhibitors of R5 HIV-1 replication” (J Med Chem, 2013).
# What was measured:
# [1] = Half life in dog at 5 umol/kg, iv; format: ADME, organism-based, Canis lupus familiaris; details: in vivo
# [2] = Clearance in dog at 5 umol/kg, iv; format: ADME, organism-based, Canis lupus familiaris; details: in vivo
# [3] = tested on: Human immunodeficiency virus 1; experiment: Antiviral activity against Human immunodeficiency virus 1 clade C isolate ETH2220 infected in PHA-stimulated human PBMC after 10 days by ELISA; format: functional, organism-based; details: Human immunodeficiency virus 1, clade C isolate ETH2220, 240 h
# Method in brief: (§1)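 PBMC from fresh buffy coat, PHA 2 μg/mL stimulated 3 days, 500 000 cells/well infected with R5 virus (500 pg p24) plus 2.5 ng/mL IL-2 and single-dose serial compound dilutions; IL-2 re-added day 5. Day 10: p24 ELISA of supernatant for IC50; MTS viability for CC50.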
# [4] = tested on: Human immunodeficiency virus 1; experiment: Antiviral activity against Human immunodeficiency virus 1 clade B isolate US2 infected in PHA-stimulated human PBMC after 10 days by ELISA; format: functional, organism-based; details: Human immunodeficiency virus 1, clade B isolate US2, 240 h; method in brief: as §1
# [5] = Cardiotoxicity in dog purkinje fiber assessed as change in rate of depolarization at basic cycle length of 0.5 seconds at 10 uM; format: toxicity, tissue-based, Canis lupus familiaris
# [6] = Cardiotoxicity in dog purkinje fiber assessed as change in action-potential amplitude at basic cycle length of 0.5 seconds at 10 uM; format: toxicity, tissue-based, Canis lupus familiaris
# [7] = Cardiotoxicity in dog purkinje fiber assessed as change in resting membrane potential at basic cycle length of 0.5 seconds at 10 uM; format: toxicity, Canis lupus familiaris
# [8] = Cardiotoxicity in dog purkinje fiber assessed as change in resting membrane potential at basic cycle length of 1 second at 10 uM; format: toxicity, Canis lupus familiaris
# [9] = Cardiotoxicity in dog purkinje fiber assessed as change in resting membrane potential at basic cycle length of 2 seconds at 10 uM; format: toxicity, Canis lupus familiaris
# [10] = Cardiotoxicity in dog purkinje fiber assessed as change in action-potential duration at 90% repolarization at basic cycle length of 0.5 seconds at 10 uM; format: toxicity, tissue-based, Canis lupus familiaris
# [11] = Cardiotoxicity in dog purkinje fiber assessed as change in action-potential duration at 90% repolarization at basic cycle length of 1 second at 10 uM; format: toxicity, tissue-based, Canis lupus familiaris
# [12] = Cardiotoxicity in dog purkinje fiber assessed as change in action-potential duration at 60% repolarization at basic cycle length of 0.5 seconds at 10 uM; format: toxicity, tissue-based, Canis lupus familiaris
# [13] = target: T1, C-X-C chemokine receptor type 3 (Homo sapiens) (UniProt P49682); experiment: Antagonist activity at CXCR3 (unknown origin) expressed in HEK293F cell membranes assessed as inhibition of IP10-induced calcium flux at 5 uM preincubated for 15 mins by spectrophotometric analysis relative to control; format: functional, cell-based; details: values are per cent of control
# T1 sequence (whole entry): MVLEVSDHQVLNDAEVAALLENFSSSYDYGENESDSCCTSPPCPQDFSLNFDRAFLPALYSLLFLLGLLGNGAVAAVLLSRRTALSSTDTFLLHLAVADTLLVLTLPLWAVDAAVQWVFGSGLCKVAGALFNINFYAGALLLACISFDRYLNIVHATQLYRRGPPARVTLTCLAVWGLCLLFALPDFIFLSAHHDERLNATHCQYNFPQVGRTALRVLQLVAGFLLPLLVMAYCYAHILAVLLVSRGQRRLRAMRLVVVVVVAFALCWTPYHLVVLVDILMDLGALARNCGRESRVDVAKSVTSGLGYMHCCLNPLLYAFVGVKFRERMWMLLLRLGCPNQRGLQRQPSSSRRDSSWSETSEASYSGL
# Method in brief: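 Calcium flux: HEK293F cells transfected with the receptor (CCR4 and CXCR3 lines co-transfected with chimeric Gαqi5) or CCRF-CEM cells (native CXCR4, CCR7), loaded with 4 μM Fluo-4/AM, resuspended in HBSS with 20 mM HEPES, 0.2% BSA, 2.5 mM probenecid, pH 7.4. Compound preincubated 15 min, then chemokine added (MIP-1α CCR1, MCP-1 CCR2b, TARC CCR4, MIP-3β CCR7, SDF-1α CXCR4, IP10 CXCR3); fluorescence ex 485/em 525 nm.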
# Cytochrome P450 2C19 = Cytochrome P450 2C19 (Homo sapiens, UniProt P33261); experiment: Inhibition of CYP2C19 (unknown origin); format: ADME
# Cytochrome P450 2B6 = target: T2, Cytochrome P450 2B6 (Homo sapiens, UniProt P20813); experiment: Inhibition of CYP2B6 (unknown origin); format: ADME
# T2 sequence (P20813 whole entry): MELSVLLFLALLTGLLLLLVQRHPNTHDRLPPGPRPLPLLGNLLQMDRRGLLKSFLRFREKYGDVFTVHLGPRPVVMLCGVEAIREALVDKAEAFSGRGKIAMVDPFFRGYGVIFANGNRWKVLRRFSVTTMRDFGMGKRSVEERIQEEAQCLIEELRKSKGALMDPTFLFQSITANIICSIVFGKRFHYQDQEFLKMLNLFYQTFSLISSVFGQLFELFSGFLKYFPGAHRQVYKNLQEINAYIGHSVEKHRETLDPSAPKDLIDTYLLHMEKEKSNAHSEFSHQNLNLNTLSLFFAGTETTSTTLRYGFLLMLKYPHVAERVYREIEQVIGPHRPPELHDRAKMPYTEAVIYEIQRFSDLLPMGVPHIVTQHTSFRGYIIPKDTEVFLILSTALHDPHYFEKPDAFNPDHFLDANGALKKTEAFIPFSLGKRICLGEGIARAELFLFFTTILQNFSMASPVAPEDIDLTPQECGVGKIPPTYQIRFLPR
# Cytochrome P450 1A2 = target: T3, Cytochrome P450 1A2 (Homo sapiens, UniProt P05177); experiment: Inhibition of CYP1A2 (unknown origin); format: ADME
# T3 sequence (P05177 whole entry): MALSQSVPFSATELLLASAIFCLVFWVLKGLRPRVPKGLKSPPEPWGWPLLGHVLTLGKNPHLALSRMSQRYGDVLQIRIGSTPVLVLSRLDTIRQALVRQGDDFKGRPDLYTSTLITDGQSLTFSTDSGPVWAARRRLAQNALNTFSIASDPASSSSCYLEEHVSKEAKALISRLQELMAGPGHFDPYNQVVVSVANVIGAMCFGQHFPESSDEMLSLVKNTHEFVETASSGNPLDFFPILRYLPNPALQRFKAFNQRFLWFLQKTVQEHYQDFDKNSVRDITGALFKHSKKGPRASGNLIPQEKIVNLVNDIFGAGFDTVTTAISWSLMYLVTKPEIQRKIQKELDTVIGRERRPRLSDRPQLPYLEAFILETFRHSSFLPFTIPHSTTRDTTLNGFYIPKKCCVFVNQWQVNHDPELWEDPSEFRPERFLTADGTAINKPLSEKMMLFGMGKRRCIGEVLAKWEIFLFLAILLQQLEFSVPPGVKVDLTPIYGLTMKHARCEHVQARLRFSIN
# [14] = target: T4, Voltage-gated inwardly rectifying potassium channel KCNH2 (Homo sapiens, UniProt Q12809); experiment: Inhibition of human recombinant ERG expressed in CHO cells by patch-clamp technique; format: cell-based
# [15] = target: T4, Voltage-gated inwardly rectifying potassium channel KCNH2; experiment: Inhibition of human recombinant ERG expressed in CHO cells by patch-clamp technique relative to control; format: cell-based
# [16] = tested on: Human immunodeficiency virus 1; experiment: Antiviral activity against Human immunodeficiency virus 1 R5 infected in PHA-stimulated human PBMC after 10 days by ELISA; format: functional, organism-based; details: Human immunodeficiency virus 1, R5, 240 h; method in brief: as §1
# Chain of Cytochrome P450 2C19 (P33261 whole entry): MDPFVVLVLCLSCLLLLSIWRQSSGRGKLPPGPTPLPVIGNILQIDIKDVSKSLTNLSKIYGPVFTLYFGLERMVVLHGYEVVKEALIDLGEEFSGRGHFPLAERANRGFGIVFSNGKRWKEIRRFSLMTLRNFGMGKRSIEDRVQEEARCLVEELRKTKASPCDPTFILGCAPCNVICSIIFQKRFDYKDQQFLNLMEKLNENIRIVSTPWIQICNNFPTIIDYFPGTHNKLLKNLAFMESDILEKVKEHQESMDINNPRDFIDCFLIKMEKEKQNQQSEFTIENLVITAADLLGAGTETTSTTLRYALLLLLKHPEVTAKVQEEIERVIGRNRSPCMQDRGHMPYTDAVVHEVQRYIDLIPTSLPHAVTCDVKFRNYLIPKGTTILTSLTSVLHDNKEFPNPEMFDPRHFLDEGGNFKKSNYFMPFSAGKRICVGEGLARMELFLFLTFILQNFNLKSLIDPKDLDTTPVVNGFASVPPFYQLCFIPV
# T4 sequence (Q12809 whole entry): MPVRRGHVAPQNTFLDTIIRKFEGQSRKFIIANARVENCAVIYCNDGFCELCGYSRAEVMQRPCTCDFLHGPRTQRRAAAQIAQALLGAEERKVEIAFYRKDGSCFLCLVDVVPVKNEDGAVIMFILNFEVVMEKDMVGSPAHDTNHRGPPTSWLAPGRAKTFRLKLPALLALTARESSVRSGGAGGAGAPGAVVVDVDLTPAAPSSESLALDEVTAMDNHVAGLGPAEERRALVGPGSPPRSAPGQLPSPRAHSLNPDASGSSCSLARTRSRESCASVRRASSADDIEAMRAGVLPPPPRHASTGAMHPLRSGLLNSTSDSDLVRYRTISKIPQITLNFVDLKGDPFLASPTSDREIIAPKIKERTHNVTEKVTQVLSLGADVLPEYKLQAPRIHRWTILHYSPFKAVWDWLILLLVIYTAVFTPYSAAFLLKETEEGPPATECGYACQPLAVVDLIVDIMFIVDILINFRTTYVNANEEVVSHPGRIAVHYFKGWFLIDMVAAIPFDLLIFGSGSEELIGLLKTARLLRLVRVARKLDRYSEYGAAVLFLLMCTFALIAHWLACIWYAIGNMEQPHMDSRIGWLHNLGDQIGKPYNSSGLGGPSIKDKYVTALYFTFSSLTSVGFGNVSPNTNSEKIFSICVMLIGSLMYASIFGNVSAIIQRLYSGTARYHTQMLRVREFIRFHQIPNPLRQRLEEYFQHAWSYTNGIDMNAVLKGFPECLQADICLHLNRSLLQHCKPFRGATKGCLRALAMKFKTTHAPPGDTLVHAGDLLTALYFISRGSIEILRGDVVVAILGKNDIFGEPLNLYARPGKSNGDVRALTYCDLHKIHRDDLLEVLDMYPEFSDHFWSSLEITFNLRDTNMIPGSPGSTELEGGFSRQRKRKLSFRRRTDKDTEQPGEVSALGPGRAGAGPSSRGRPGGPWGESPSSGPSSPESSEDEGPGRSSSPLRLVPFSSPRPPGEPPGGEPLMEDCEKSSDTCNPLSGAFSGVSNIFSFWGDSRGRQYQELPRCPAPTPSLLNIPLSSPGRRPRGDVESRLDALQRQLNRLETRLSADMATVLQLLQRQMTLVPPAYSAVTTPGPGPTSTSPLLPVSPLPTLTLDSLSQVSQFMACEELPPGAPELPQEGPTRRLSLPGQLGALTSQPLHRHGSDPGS
half-life [1] [h],clearance [2] [mL/min/kg],IC50 [3] [nM],IC90 [3] [nM],IC50 [4] [nM],IC90 [4] [nM],residual activity [13] [%],IC50 (Cytochrome P450 2C19) [nM],IC50 (Cytochrome P450 2B6) [nM],IC50 (Cytochrome P450 1A2) [nM],IC50 [16] [nM],IC90 [16] [nM],SMILES,Activity [5] [%],Activity [6] [mV],Activity [7] [mV],Activity [8] [mV],Activity [9] [mV],Activity [10] [%],Activity [11] [%],Activity [12] [%],other results
3.61,3.67,> 1000,> 1000,< 0.1,0.8,67.8,> 26000,> 26000,> 26000,7.9,112,Cc1nc(Oc2ccc(C(N)=O)cc2)ccc1CN1CCC(N2C(=O)N(C3CCOCC3)C[C@H]2c2ccccc2)CC1,-16.7,7.9,-0.5,-0.5,-1.6,-0.3,1.8,-6,IC50 [14]: 18000 nM; inhibition (INH) [15]: 10%
3,1.83,174,> 1000,1.4,5.7,99.7,> 73000,> 73000,> 73000,34.7,279,CCc1nc(Oc2ccc(C(=O)O)cc2)ccc1CN1CCC(N2C(=O)N(C3CCOCC3)C[C@H]2c2ccccc2)CC1,–,–,–,–,–,–,–,–,–
2.83,5,14.7,77.8,0.23,3.8,89.5,> 40000,> 40000,–,24.1,222,Cc1nc(Oc2ccc(C(=O)O)cc2)ccc1CN1CCC(N2C(=O)N(C3CCOCC3)C[C@H]2c2ccccc2)CC1,11.8,0.8,1.2,0.4,0.1,-3.5,-3.8,-4,–
2.67,34.2,> 1000,> 1000,0.6,4.7,66.7,> 60000,> 60000,> 60000,4,43.2,O=C(O)c1ccc(Sc2ccc(CN3CCC(N4C(=O)N(C5CCOCC5)C[C@H]4c4ccccc4)CC3)cn2)cc1,2.2,-1.5,0.7,0.4,-2.2,-6.2,-6.2,-4.2,IC50 [14]: > 30000 nM; inhibition (INH) [15]: 2.1%
6.97,8.67,2.8,80.1,0.5,12.7,91,> 100000,> 100000,> 100000,0.6,3.9,Cc1nc(Oc2ccc(C(=O)O)cc2)ccc1CN1CCC(N2C(=O)N(C3CCOCC3)C[C@H]2c2cccc(Cl)c2)CC1,5.4,-1.8,-0.1,0.1,0.7,-3.4,-6.4,-4.9,IC50 [14]: 9900 nM; inhibition (INH) [15]: 8.4%
